Source: ChEMBL document CHEMBL4371061, “Identification of novel triazole inhibitors of Wnt/β-catenin signaling based on the Niclosamide chemotype” (Bioorg Med Chem Lett, 2019)
Activity calls are given as the source filed them. The calls are words filed in the database; no cut-off is given here.

How the values were obtained:
[1] = target: Frizzled-1 (Homo sapiens) (UniProt Q9UP38); experiment: Induction of GFP-tagged Fzd1 (unknown origin) internalization expressed in human U2OS cells at 12.5 after 6 hrs by confocal microscopic method relative to control; format: cell-based
Summary of the method: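 U2OS cells stably expressing Frizzled1-GFP were exposed to compound for 6 h, fixed and imaged by confocal microscopy. Punctate was scored visually against DMSO control: similar to control = 0, trace = 1, moderate = 3, strong = 5.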

[2] = Inhibition of Wnt3A-stimulated Wnt/beta-catenin pathway in HEK293 cells transfected with p8xTOPFlash, Renilla luciferase plasmid pRL-TK and pLKO.1 after 8 hrs by Dual topflash luciferase reporter gene assay; format: cell-based; conditions: Homo sapiens, HEK293, 8 h
Summary of the method: (§1)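 HEK293 cells stably carrying a TOPFlash luciferase reporter and a Renilla luciferase control were stimulated with Wnt3A-conditioned medium and given DMSO or compound (0.04–10 μM) for 8 h. Wnt3A plus DMSO was set as 100%. IC50 was fit from mean ± SEM, n 3. Percent inhibition at the two highest concentrations was given when no full curve was obtained.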

HEK293 [3] = experiment: Inhibition of Wnt3A-stimulated Wnt/beta-catenin pathway in HEK293 cells transfected with p8xTOPFlash, Renilla luciferase plasmid pRL-TK and pLKO.1 at 5 uM after 8 hrs by Dual topflash luciferase reporter gene assay relative to control; format: cell-based; conditions: Homo sapiens; summary of the method: as §1
HEK293 [4] = experiment: Inhibition of Wnt3A-stimulated Wnt/beta-catenin pathway in HEK293 cells transfected with p8xTOPFlash, Renilla luciferase plasmid pRL-TK and pLKO.1 at 10 uM after 8 hrs by Dual topflash luciferase reporter gene assay relative to control; format: cell-based; conditions: Homo sapiens; summary of the method: as §1
Homo sapiens [5] = species: Homo sapiens; experiment: Inhibition of Wnt/beta-catenin signaling pathway in human HCT116 whole cell lysate harboring beta-catenin mutation assessed as reduction in cyclin D1 protein expression at 5 uM after 18 hrs by Western blot analysis relative to control; format: subcellular
Summary of the method: (§2)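 Cells were treated with 5 μM compound in DMSO, or DMSO alone, for 18 h. Cytosolic fraction and whole-cell lysate were immunoblotted for target proteins with β-actin as loading control. Band levels were normalized to β-actin and expressed as percent of the DMSO-treated control.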

SW480 [6] = experiment: Inhibition of Wnt/beta-catenin signaling pathway in human SW480 whole cell lysate harboring APC mutation assessed as reduction in c-Myc protein expression at 5 uM after 18 hrs by Western blot analysis relative to control; format: subcellular; summary of the method: as §2
SW480 [7] = experiment: Inhibition of Wnt/beta-catenin signaling pathway in human SW480 whole cell lysate harboring APC mutation assessed as reduction in cyclin D1 protein expression at 5 uM after 18 hrs by Western blot analysis relative to control; format: subcellular; summary of the method: as §2
SW480 [8] = experiment: Inhibition of Wnt/beta-catenin signaling pathway in human SW480 cells cytosol lysate harboring APC mutation assessed as reduction in Axin2 protein expression at 5 uM after 18 hrs by Western blot analysis relative to control; format: subcellular; summary of the method: as §2
Homo sapiens [9] = species: Homo sapiens; experiment: Inhibition of Wnt/beta-catenin signaling pathway in human HCT116 whole cell lysate harboring beta-catenin mutation assessed as reduction in c-Myc protein expression at 5 uM after 18 hrs by Western blot analysis relative to control; format: subcellular; summary of the method: as §2
SW480 [10] = experiment: Inhibition of Wnt/beta-catenin signaling pathway in human SW480 cells cytosol lysate harboring APC mutation assessed as reduction in beta-catenin protein expression at 5 uM after 18 hrs by Western blot analysis relative to control; format: subcellular; summary of the method: as §2
Homo sapiens [11] = species: Homo sapiens; experiment: Inhibition of Wnt/beta-catenin signaling pathway in human HCT116 cells cytosol lysate harboring beta-catenin mutation assessed as reduction in beta-catenin protein expression at 5 uM after 18 hrs by Western blot analysis relative to control; format: subcellular; summary of the method: as §2
SW480 [12] = experiment: Inhibition of Wnt/beta-catenin signaling pathway in human SW480 whole cell lysate harboring APC mutation assessed as reduction in survivin protein expression at 5 uM after 18 hrs by Western blot analysis relative to control; format: subcellular; summary of the method: as §2
Homo sapiens [13] = species: Homo sapiens; experiment: Inhibition of Wnt/beta-catenin signaling pathway in human HCT116 cells cytosol lysate harboring beta-catenin mutation assessed as reduction in Axin2 protein expression at 5 uM after 18 hrs by Western blot analysis relative to control; format: subcellular; summary of the method: as §2
Homo sapiens [14] = species: Homo sapiens; experiment: Inhibition of Wnt/beta-catenin signaling pathway in human HCT116 whole cell lysate harboring beta-catenin mutation assessed as reduction in survivin protein expression at 5 uM after 18 hrs by Western blot analysis relative to control; format: subcellular; summary of the method: as §2
Homo sapiens [15] = species: Homo sapiens; experiment: Inhibition of Wnt/beta-catenin signaling pathway in human HCT116 whole cell lysate harboring beta-catenin mutation assessed as reduction in c-Myc protein expression at 5 to 10 uM after 18 hrs by Western blot analysis; format: subcellular
Homo sapiens [16] = species: Homo sapiens; experiment: Inhibition of Wnt/beta-catenin signaling pathway in human HCT116 whole cell lysate harboring beta-catenin mutation assessed as reduction in survivin protein expression at 5 to 10 uM after 18 hrs by Western blot analysis
Homo sapiens [17] = species: Homo sapiens; experiment: Inhibition of Wnt/beta-catenin signaling pathway in human HCT116 cells cytosol lysate harboring beta-catenin mutation assessed as reduction in beta-catenin protein expression at 5 to 10 uM after 18 hrs by Western blot analysis; format: subcellular
Homo sapiens [18] = species: Homo sapiens; experiment: Inhibition of Wnt/beta-catenin signaling pathway in human HCT116 cells cytosol lysate harboring beta-catenin mutation assessed as reduction in Axin2 protein expression at 5 to 10 uM after 18 hrs by Western blot analysis; format: subcellular
Homo sapiens [19] = species: Homo sapiens; experiment: Inhibition of Wnt/beta-catenin signaling pathway in human HCT116 whole cell lysate harboring beta-catenin mutation assessed as reduction in survivin protein expression at 5 to 10 uM after 18 hrs by Western blot analysis; format: subcellular
HEK293 [20] = experiment: Inhibition of Wnt3A-stimulated Wnt/beta-catenin pathway in HEK293 cells transfected with p8xTOPFlash, Renilla luciferase plasmid pRL-TK and pLKO.1 assessed as residual activity at 10 uM after 8 hrs by Dual topflash luciferase reporter gene assay relative to control; format: cell-based; conditions: Homo sapiens; summary of the method: as §1

Frizzled-1 (Homo sapiens), sequence (Q9UP38 70-647 limits assumed): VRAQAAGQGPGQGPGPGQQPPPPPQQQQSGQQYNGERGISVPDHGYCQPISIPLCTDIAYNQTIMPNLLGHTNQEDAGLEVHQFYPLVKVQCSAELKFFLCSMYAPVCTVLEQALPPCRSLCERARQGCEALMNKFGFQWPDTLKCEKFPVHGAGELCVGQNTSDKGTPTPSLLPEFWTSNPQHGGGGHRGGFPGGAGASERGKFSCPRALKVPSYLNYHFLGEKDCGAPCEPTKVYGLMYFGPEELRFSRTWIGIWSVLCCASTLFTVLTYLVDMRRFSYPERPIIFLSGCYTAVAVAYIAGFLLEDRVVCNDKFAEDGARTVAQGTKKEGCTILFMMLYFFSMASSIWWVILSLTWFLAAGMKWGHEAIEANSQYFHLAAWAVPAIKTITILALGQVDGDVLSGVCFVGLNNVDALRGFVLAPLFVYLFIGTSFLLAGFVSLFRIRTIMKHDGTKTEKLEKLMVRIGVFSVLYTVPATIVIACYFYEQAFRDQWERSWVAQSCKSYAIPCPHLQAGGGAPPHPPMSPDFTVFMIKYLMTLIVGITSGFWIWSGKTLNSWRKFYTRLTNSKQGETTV

score [1] | IC50 [2] [nM] | inhibition (Homo sapiens [5]) [%] | inhibition (SW480 [6]) [%] | inhibition (SW480 [7]) [%] | inhibition (SW480 [8]) [%] | inhibition (Homo sapiens [9]) [%] | inhibition (SW480 [10]) [%] | inhibition (Homo sapiens [11]) [%] | inhibition (Homo sapiens [13]) [%] | inhibition (Homo sapiens [15]) | inhibition (Homo sapiens [17]) | inhibition (Homo sapiens [18]) | SMILES | inhibition (HEK293 [3]) [%] | inhibition (HEK293 [4]) [%] | inhibition (SW480 [12]) [%] | inhibition (Homo sapiens [14]) [%] | inhibition (Homo sapiens [16]) | inhibition (Homo sapiens [19]) | Activity (HEK293 [20]) [%]
1 | 1910 |  |  |  |  |  |  |  |  |  |  |  | Oc1ccc(Cl)cc1-c1nnc(-c2ccc(F)cc2)[nH]1 |  |  |  |  |  |  | 
0 |  |  |  |  |  |  |  |  |  |  |  |  | COc1ccc(-c2nnc(-c3cc(Cl)ccc3O)[nH]2)cc1 | 14 | 60 |  |  |  |  | 
4 | 1410 | 20 | 2 | 70 | 44 | 2 | 67 | 59 | 75 |  |  |  | O=[N+]([O-])c1ccc(-c2nnc(-c3cc(Cl)ccc3O)[nH]2)cc1 |  |  | 38 | 38 |  |  | 
2 | 2880 | 17 | 2 | 76 | 58 | 3 | 72 | 6 | 68 |  |  |  | Oc1ccc(Cl)cc1-c1nnc(-c2ccc(C(F)(F)F)cc2)[nH]1 |  |  | 56 | 44 |  |  | 
0 | 4020 |  |  |  |  |  |  |  |  | Active | Active | Active | Oc1ccc(Cl)cc1-c1nnc(-c2ccccc2)[nH]1 |  |  |  |  | Active | Active | 
5 | 340 | 28 | 3 | 45 | 29 | 1 | 74 | 46 | 35 |  |  |  | O=C(Nc1ccc([N+](=O)[O-])cc1Cl)c1cc(Cl)ccc1O [NICLOSAMIDE] |  |  | 41 | 44 |  |  | 
0 |  |  |  |  |  |  |  |  |  |  |  |  | O=C(NC(=O)c1cc(Cl)ccc1O)c1ccc([N+](=O)[O-])cc1 |  |  |  |  |  |  | 153
0 |  |  |  |  |  |  |  |  |  |  |  |  | O=C(NCc1ccc([N+](=O)[O-])cc1)c1cc(Cl)ccc1O | 3 | 43 |  |  |  |  | 
5 | 1840 | 22 | 4 | 57 | 47 | 3 | 69 | 34 | 68 |  |  |  | O=[N+]([O-])c1ccc(-c2nnc(-c3cc(Cl)ccc3O)[nH]2)c(Cl)c1 |  |  | 43 | 38 |  |  | 
